# An excerpt weighted towards active compounds, which were near 8.8% of everything screened.
# S1P3 agonist = S1P3 (human) receptor agonism; Q99500; S1P3 NFAT-BLA reporter cells, FRET ratio; relative to 1 µM S1P, basal subtracted; activation, % at 4.5 µM; actives 0.1% (n = 60,000);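 active = activation above the screen-wide mean plus 3 SD, cut at about 4.5% in these data, passing the limit was not always enough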
#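 Measure – % activation relative to 1 µM S1P (100%), per plate · System – stable CHO line with human S1P3, Gα16, NFAT-BLA reporter · Timing – cells plated overnight, compound 4 h 37 °C, substrate 2 h RT · Technique – fluorescent BLA substrate, ex 405 nm, em 460/535 nm ratio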
# M1 agonist = agonists of M1 muscarinic receptor; CHO-M1 cells, Fluo-4 calcium fluorescence, agonist mode; hits give high values; B-score at 10 µM; actives 3% (n = 64,000); AID 626;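 active = fluorescence rise, raw or as B-score row- and column-corrected plate score, outside the 99.7% band of its plate's samples, either direction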
# M1 antag = blocks the rat M1 muscarinic receptor response to acetylcholine; P08482; CHO-M1 cells, Fluo-4 calcium, ACh EC80 antagonist mode; hits give low values; B-score at 10 µM; actives 3.4% (n = 64,000);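 active = calcium fluorescence response, raw or row-and-column corrected B-score, differing from the plate sample mean either way at a set confidence level, mostly lower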
# SF1 activator = SF-1 (human) activation. Q13285. CHO-K1 Gal4-SF-1 LBD luciferase reporter; % increase over DMSO SF-1-specific signal. activation, % at 10 µM. actives 1.9% (n = 65,000). AID 522;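 active = activation above the mean activation of all tested compounds plus 3 SD, cut at about 50% in these data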
#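 Test system: CHO-K1 cells co-transfected with Gal4 DBD–human SF-1 LBD, 5xGal4 luciferase reporter. Quantity: 4,000 cells per well. Compound: 10 µM only. Incubation: compound added 1 h post-seeding, 20 h exposure at 37 °C, 5% CO2. Detection: SteadyLite luciferase luminescence. Replication: one test per compound.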
# RORa activator = activates the human nuclear receptor RORA. activation, % at 10 µM. P35398. actives 1.5% (n = 65,000). CHO-K1 Gal4-RORA LBD luciferase reporter, luminescence; percent increase over mock-subtracted basal signal;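 active = activation above the mean of all tested compounds plus 3 SD, cut at about 49% in these data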;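 also: 0% = DMSO-treated RORA cells and 100% = added signal equal to DMSO minus mock-transfected cells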
# Target sequence (P35398 whole entry, looked up, the tested form may be a part): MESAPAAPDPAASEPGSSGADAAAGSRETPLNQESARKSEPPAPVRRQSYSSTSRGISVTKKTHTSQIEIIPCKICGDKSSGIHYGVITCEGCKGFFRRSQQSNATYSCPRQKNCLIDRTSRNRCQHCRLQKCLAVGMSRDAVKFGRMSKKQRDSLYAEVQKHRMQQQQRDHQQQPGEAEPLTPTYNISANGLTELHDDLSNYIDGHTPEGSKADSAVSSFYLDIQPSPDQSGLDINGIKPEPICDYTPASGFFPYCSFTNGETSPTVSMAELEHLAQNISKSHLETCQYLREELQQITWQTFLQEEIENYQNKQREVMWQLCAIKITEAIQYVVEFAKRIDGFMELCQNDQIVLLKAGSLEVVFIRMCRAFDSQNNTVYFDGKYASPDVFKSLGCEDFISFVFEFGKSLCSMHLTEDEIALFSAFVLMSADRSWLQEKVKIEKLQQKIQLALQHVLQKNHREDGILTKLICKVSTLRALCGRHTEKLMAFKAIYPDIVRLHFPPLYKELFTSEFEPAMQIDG
# S1P1 ag pot = agonists and agonism potentiators of human S1P1 receptor; S1P1 CRE-bla cells, forskolin, beta-lactamase FRET, potentiator mode; S1P1 agonist co-added at EC20, 2 nM; 100% = saturating reference agonist, 0% = basal; actives 0.57% (n = 56,000); AID 449; activation, % at 9.5 µM; P21453;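 active = activation above a cutoff set at the mean activation of all tested compounds plus 3 SD, cut at about 54% in these data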;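 also: forskolin at 4 µM as EC80 and the EC20 agonist is SEW2871; 100% = SEW2871 at its EC100 plus forskolin at EC80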
# * hit, by the source's call; . = no result shown.
SMILES,S1P3 agonist,M1 agonist,M1 antag,SF1 activator,RORa activator,S1P1 ag pot
COC(=O)c1cccc(NC(=O)c2cc3sccc3n2C)c1,-1.3,1.69,0.0971,67.0*,44.8,10.7
Nc1nonc1-c1noc(COc2ccccc2Cl)n1,-0.2,0.0683,0.162,68.6*,87.9*,-11.4
COCCN(C(C)=O)c1nnc(-c2ccccn2)s1,0.1,0.101,-0.698,16.5,17.6,-24.5
Cc1cccc(N(CC(=O)NC2CCCCC2)C(=O)c2c(C)noc2C)c1,.,0.24,-0.0998,-4.6,3.2,.
O=C(O)CCC(=O)c1ccc2c(c1)OCCO2,-0.3,-0.661,0.289,2.2,0.3,-1.2
CCCCCOc1ccc(CN2CCOCC2)cc1Cl,-0.9,0.324,0.00084,61.3*,39.9,-7.6
CCOC(=O)c1[nH]c(C)c(C(=O)Nc2ccccc2C)c1C,-1.4,0.0427,0.256,26.1,80.6*,27.7
Cc1ccc2[nH]c(=O)c(C(c3nnnn3CC3CCCO3)N3CCCc4ccccc43)cc2c1 (stereo not given),-1.0,0.118,0.147,-10.2,0.8,-49.9
COc1cc(OC)cc(C(=O)OCc2cc3ccccc3[nH]c2=O)c1,-0.8,-0.113,0.355,6.7,6.3,-2.4
CCOC1(OCC)N=C(N)C2(C#N)C(c3ccc(NC(C)=O)cc3)C12C#N (stereo not given),0.9,0.435,-0.601,12.5,-3.3,-25.6
O=C(Nc1cccc(-c2cn3ccccc3n2)c1)c1cnccn1,.,1.88,-0.0455,52.3*,46.4,.
CCOC(=O)C1=C(CC)Nc2ccccc2N=C1NC(=O)Nc1ccccc1OC,0.3,0.873,0.844*,3.6,-16.7,4.9
CCOC(=O)C1=CN(C)C=C(C(=O)OCC)C1c1ccsc1,2.5,0.826,2.21*,2.3,-10.5,-60.9
Cc1ccnc(NC(=O)c2c(O)c3ccccc3n(C)c2=O)c1,-1.2,0.689,-0.274,76.1*,74.5*,-8.2
O=C1NC2NC(=O)N(C(Cc3ccccc3)C(=O)O)C2N1 (stereo not given),1.2,-0.609,0.404,1.2,-4.7,-11.3
COc1ccc2nc(SCC(=O)N3CCNC3=O)[nH]c2c1,-0.5,1.34,-0.793,64.8*,44.9,-25.8
CC1CCN(C(=O)CSc2nc3ccccc3[nH]2)CC1,-0.5,-0.096,0.0706,44.3,60.6*,-41.7
CCOc1cc(-c2cc(-c3ccc(N)cc3)nc(N)c2C#N)ccc1O,1.3,0.00676,-0.158,54.2*,31.8,0.5
CC1S/C(=C(\C#N)C(N)=O)N(c2ccc(F)cc2)C1=O (stereo not given),-0.6,-0.673,-0.0741,10.3,-16.4,-10.4
O=C(NCc1ccco1)c1cc(-c2cccs2)on1,-1.7,0.44,0.147,27.8,67.4*,-29.6
CCCNC(=O)NC(=O)COC(=O)c1ccc(OC)c(S(=O)(=O)N2CCCc3ccccc32)c1,0.6,0.00463,-0.00449,1.1,-16.0,1.8
CCOC(=O)c1c(C)n(C)c2ccc(OCC(O)CN3C(=O)c4ccccc4S3(=O)=O)cc12 (stereo not given),-0.3,7.22*,-0.807,6.2,-6.8,-124.1
Cc1nc2ncnn2c(N2CCCC(C(=O)Nc3ccc4c(c3)CCC4)C2)c1C (stereo not given),.,-1.15,-0.588,0.9,5.7,.
Cc1csc2nc(CNC(=O)c3ccco3)cn12,-0.4,0.0731,0.0828,51.8*,41.8,-41.8
O=C(Nc1ccc2nc3n(c(=O)c2c1)CCCCC3)c1ccccn1,-0.3,0.0381,-0.0183,28.3,54.4*,-34.5
SMILES,S1P3 agonist,M1 agonist,M1 antag,SF1 activator,RORa activator,S1P1 ag pot
c1ccc(Cc2nnc3n2CCCCC3)cc1,-0.5,-0.506,-0.113,10.3,-23.0,-3.8
Nc1ncnc2c1ncn2[C@@H]1O[C@H](CO)[C@@H](O)[C@H]1O,2.3,12.8*,-0.345,0.1,1.0,-5.2
Cc1cccc(Nc2ncc3c(n2)CC(C)CC3=O)c1 (stereo not given),0.6,0.343,0.777,71.8*,71.6*,-29.4
O=C(CCS(=O)(=O)Cc1ccccc1)NCC1CCCO1 (stereo not given),-0.6,0.536,0,-8.9,-16.6,.
CCn1c(-c2ccc(N(C)C)cc2)nc2ccccc21,0.4,-0.572,-0.964,19.4,87.7*,23.4
CC(C)Cc1nc(N2CCOCC2)c(C#N)c2c1COC(C)(C)C2,-0.5,-2.57,0.0471,-9.1,-18.7,-12.4
COc1cccc(Cn2c(C3CC3)nc3ccc(NC(=O)c4ccco4)cc3c2=O)c1,0.0,-0.345,0.147,19.9,12.0,-6.5
CC1(C)Cc2c(sc3nc(-c4cccs4)n(N)c(=O)c23)CO1,.,4.99*,-1.82*,-27.7,-13.1,.
O=c1[nH]c2ccccc2n1CCCOc1ccccc1,0.7,-0.528,-0.000357,10.6,26.2,-3.9
CCCCOc1ccc(C(=O)CCN2CCCCC2)cc1,-4.5,-0.404,-4.08,-21.0,-30.6,7.9
Cc1cc(NCCCN2CCOCC2)n2ncc(-c3ccc(Cl)cc3)c2n1,-0.5,-0.678,0.225,70.1*,61.7*,-15.3
CCSc1nnc(NC(=O)c2ccco2)s1,-1.9,-0.935,0,21.7,53.4*,-2.6
CC1CCC(NC(=O)CN2C(=O)C3CCCN3c3ncc(Cl)cc32)CC1 (stereo not given),-1.2,1.11,-0.311,2.0,-0.3,26.5
CCc1ccc(Nc2cc(=O)n(C3CCCCC3)c(=O)[nH]2)cc1,-1.0,-1.79,0.0508,51.6*,15.6,0.7
COc1ccc(N2CCN(C(=O)CSc3nnc(CNc4ccccc4)o3)CC2)cc1,-1.0,-2.5*,-0.31,19.0,-4.0,27.8
O=C(Cn1nc(C(F)(F)F)c2c1CCC2)N1CCN(c2ccccc2)CC1,-0.3,-0.0289,0.282,-30.9,21.6,-4.1
CSc1nsc(SCCN2C(=O)c3ccccc3C2=O)n1,-0.4,1.19,2.34*,6.2,-25.6,-22.2
Cc1ccc2c(COC(=O)C3=COCCO3)cc(=O)oc2c1,-0.5,-1.35,0.02,67.3*,38.0,23.8
CC1(C)Cc2c(sc(NC(=O)c3ccc(Br)o3)c2C#N)CO1,-1.6,0.252,0.505,62.3*,9.3,9.4
CCOC(=O)C1=C(C)NC(=O)NC1c1ccc(OCCO)c(OC)c1 (stereo not given),-0.7,-0.00394,-0.038,-8.6,-15.6,-16.9
O=C(NCC1CCCO1)c1cc(-c2ccccc2)on1 (stereo not given),-1.5,-2.71,0.241,67.5*,90.6*,-78.2
O=C(O)C1CC(=O)N(c2ccc(OCc3c(F)cccc3Cl)cc2)C1 (stereo not given),-0.8,-0.0214,-0.000465,13.2,-5.2,-10.2
Nc1c(C(=O)NCCN2CCOCC2)c2nc3ccccc3nc2n1CCc1ccccc1F,7.2,0.222,0.212,5.1,-7.6,-64.2

# Screens deposited in PubChem by several laboratories.
